The target of data set [1] is Angiotensin-converting enzyme (Oryctolagus cuniculus) (UniProt P12822). Kind of data set: Inhibition of Angiotensin I converting enzyme from rabbit lung. As to conditions: read-out: I50.
Data set [2] is described as follows: Time required for 50% degradation in rat stomach homogenate. In kind it is ADME. As to conditions: read-out: Time (converted). In a few lines: (§1)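 Peptide, partially neutralized with 0.1 N HCl, incubated at 37 °C with 150 mg rat stomach homogenate. Breakdown monitored by TLC.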
The subject of another data set is trypsin. The data set can be described thus: Time required for 50% degradation by trypsin. As to conditions: read-out: Time. Type of data set: ADME.
The nature of data set [3]: Time required for 100% degradation by trypsin. In kind it is ADME.
For data set [4], the species on record is Rattus norvegicus. The data set can be described thus: Time required for 100% degradation in rat stomach homogenate. In kind it is ADME. In a few lines:
as §1

Data set [5] is described as follows: Time required for 50% degradation in rat intestinal homogenate. Type of data set: ADME. As to conditions: read-out: Time (converted). In a few lines:
(§2)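 Rat small intestine was taken immediately after sacrifice and minced in Krebs Ringer (10 mL/g). Peptide (0.2–0.5 μmol) mixed with homogenate (1.0 mL per μmol), shaken at 37 °C. Degradation followed by TLC.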

The species entered for data set [6] is Rattus norvegicus. The data set can be described thus: Time required for 100% degradation in rat intestinal homogenate. Type of data set: ADME. In a few lines: as §2
Data set [7] can be described thus: Time required for degradation by pepsin (none). In kind it is ADME.
The test system of a further data set is chymotrypsin. The data set can be described thus: Time required for 50% degradation by chymotrypsin. Type of data set: ADME. As to conditions: read-out: Time (converted). In outline:
(§3)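 Peptide (0.5–1.0 μmol) in 0.1 M Tris, pH 7.8, stirred at room temperature with chymotrypsin (37 units dissolved in 50 mL cold 0.001 N HCl; 0.050 mL per μmol peptide). Degradation followed over time by TLC.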

Data set [8] relates to Rattus norvegicus. Kind of data set: Inhibition of angiotensin I induced blood pressure in normotensive anesthetized rats at 1 ug/kg (i.v.) for 10 min. In kind it is functional. In outline: (§4)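 Male Sprague-Dawley normotensive rats (290-540 g), pentobarbital-anesthetized (50 mg/kg ip), intubated. Jugular vein cannulated for iv dosing and carotid artery for blood pressure. Control pressor response to angiotensin I (175 ng/kg iv) taken after vehicle (1 mL/kg). Compound given iv in distilled water or 5% sodium bicarbonate. Angiotensin I challenge repeated at 1.5 to 75 min, rise in pressure compared with control.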

In data set [9] the test system is Rattus norvegicus. The data set can be described thus: Inhibition of angiotensin I induced blood pressure in normotensive anesthetized rats at 10 ug/kg (i.v.) for 5 min. Type of data set: functional. In a few lines:
as §4

The subject of data set [10] is Rattus norvegicus. The data set can be described thus: Inhibition of angiotensin I induced blood pressure in normotensive anesthetized rats at 30 ug/kg (i.v.) for 1.5 min. Type of data set: functional. In outline:
as §4

Data set [11] relates to Rattus norvegicus. The data set can be described thus: Inhibition of angiotensin I induced blood pressure in normotensive anesthetized rats at 10 ug/kg (i.v.) for 75 min. As to conditions: in the assay text read “30 ug/kg” for “10 ug/kg”. In kind it is functional. In outline: as §4
Data set [12] concerns Rattus norvegicus. The data set can be described thus: Inhibition of angiotensin I induced blood pressure in normotensive anesthetized rats at 10 ug/kg (i.v.) for 30 min. In kind it is functional. In outline: as §4
Data set [13] relates to Rattus norvegicus. The data set can be described thus: Inhibition of angiotensin I induced blood pressure in normotensive anesthetized rats at 1 ug/kg (i.v.) for 1.5 min. Type of data set: functional. In outline: as §4
A short description of data set [14]: Time required for degradation by trypsin (none). Type of data set: ADME.
The subject of data set [15] is Rattus norvegicus. The data set can be described thus: Inhibition of angiotensin I induced blood pressure in normotensive anesthetized rats at 30 ug/kg (i.v.) for 30 min. In kind it is functional. In outline: as §4
Data set [16] in a line: Time required for degradation by chymotrypsin (none). Type of data set: ADME. In a few lines:
as §3

The subject of data set [17] is Rattus norvegicus. Kind of data set: Inhibition of angiotensin I induced blood pressure in normotensive anesthetized rats at 10 ug/kg (i.v.) for 10 min. In kind it is functional. In outline:
as §4

Data set [18] concerns Rattus norvegicus. The data set can be described thus: Inhibition of angiotensin I induced blood pressure in normotensive anesthetized rats at 1 ug/kg (i.v.) for 30 min. In kind it is functional. In a few lines: as §4
The test system of another data set is pepsin. The data set can be described thus: Time required for 50% degradation by pepsin. In kind it is ADME. As to conditions: read-out: Time (converted).
For data set [19], the system named is Rattus norvegicus. The data set can be described thus: Inhibition of angiotensin I induced blood pressure in normotensive anesthetized rats at 1 ug/kg (i.v.) for 5 min. Type of data set: functional. In outline: as §4
The test system of data set [20] is Rattus norvegicus. Kind of data set: Inhibition of angiotensin I induced blood pressure in normotensive anesthetized rats at 30 ug/kg (i.v.) for 5 min. Type of data set: functional. In outline:
as §4

Data set [21] has as its system Rattus norvegicus. Kind of data set: Inhibition of angiotensin I induced blood pressure in normotensive anesthetized rats at 30 ug/kg (i.v.) for 10 min. Type of data set: functional. In a few lines: as §4
Data set [22] concerns Rattus norvegicus. Kind of data set: Inhibition of angiotensin I induced blood pressure in normotensive anesthetized rats at 10 ug/kg (i.v.) for 1.5 min. Type of data set: functional. In outline: as §4
Data set [23] has as its target T1, Angiotensin-converting enzyme (Rattus norvegicus, UniProt P47820).
T1 sequence (P47820 whole entry): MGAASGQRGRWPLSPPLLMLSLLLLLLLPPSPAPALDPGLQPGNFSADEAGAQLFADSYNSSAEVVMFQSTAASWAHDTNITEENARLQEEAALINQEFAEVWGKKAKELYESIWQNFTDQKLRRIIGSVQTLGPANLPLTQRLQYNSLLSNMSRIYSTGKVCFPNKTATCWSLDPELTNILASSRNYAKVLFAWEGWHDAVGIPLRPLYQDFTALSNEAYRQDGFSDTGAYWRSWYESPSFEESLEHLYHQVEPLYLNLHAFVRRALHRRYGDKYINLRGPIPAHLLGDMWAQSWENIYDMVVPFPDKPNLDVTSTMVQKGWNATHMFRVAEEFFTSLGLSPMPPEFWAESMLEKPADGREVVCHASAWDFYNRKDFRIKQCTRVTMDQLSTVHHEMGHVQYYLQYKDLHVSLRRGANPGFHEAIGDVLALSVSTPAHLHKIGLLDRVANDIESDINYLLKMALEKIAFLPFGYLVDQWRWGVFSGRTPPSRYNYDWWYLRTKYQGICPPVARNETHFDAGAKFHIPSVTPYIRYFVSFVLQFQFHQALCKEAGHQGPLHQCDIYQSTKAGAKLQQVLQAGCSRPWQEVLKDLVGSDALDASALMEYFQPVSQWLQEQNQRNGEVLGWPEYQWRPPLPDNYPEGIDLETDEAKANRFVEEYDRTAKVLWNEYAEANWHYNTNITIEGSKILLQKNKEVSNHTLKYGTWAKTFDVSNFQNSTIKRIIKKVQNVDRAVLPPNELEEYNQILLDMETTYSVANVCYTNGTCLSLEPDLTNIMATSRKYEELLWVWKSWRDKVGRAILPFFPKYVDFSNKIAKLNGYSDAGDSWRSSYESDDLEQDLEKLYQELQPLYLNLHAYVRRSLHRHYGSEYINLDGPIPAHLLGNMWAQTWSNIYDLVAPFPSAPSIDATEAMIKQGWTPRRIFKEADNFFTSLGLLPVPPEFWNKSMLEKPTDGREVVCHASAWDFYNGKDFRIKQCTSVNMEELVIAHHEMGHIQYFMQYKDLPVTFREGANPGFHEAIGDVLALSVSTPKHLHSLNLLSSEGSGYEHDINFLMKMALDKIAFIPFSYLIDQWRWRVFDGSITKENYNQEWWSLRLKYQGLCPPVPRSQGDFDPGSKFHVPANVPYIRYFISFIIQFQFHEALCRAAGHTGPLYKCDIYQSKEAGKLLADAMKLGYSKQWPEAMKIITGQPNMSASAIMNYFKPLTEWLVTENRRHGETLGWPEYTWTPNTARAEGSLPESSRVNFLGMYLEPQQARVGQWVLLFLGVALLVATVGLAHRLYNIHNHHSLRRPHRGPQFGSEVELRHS
Kind of data set: Inhibition of Angiotensin I converting enzyme in normotensive rat. In kind it is functional. As to conditions: read-out: I50 (converted).

pIC50: −log10 of the molar value. Starred links: 1 amine or outer side, 2 acyl side, 3 side chain; linkers in the order of their positions; H or OH if unused. Non-standard residues stand in square brackets, D forms with d. Residues, ends and D or L forms follow the SMILES beside them. *: point of attachment. X2 = O=C(CCC(=O)[*:2])[C@H](Cc1ccccc1)N[*:1]; X1 = O=C(CCC(=O)[*:2])[C@@H]1CCCN1[*:1]; X3 = O=C1CCN([*:1])[C@H]1C(=O)[*:2]; Cyclobutanecarbonyl = O=C(C1CCC1)*; pGlu = O=C1CC[C@@H](C(=O)O)N1; Nle = CCCC[C@H](N)C(=O)O

For the compound `NCCCCC(NC(=O)C1CCC1)C(=O)NC(Cc1ccccc1)C(=O)CCC(=O)N1CCCC1C(=O)O` (stereo not drawn), the pIC50 in [1] was 8.22.

On to `C[C@H](NC(=O)[C@H](Cc1ccccc1)NC(=O)[C@H](CCCCN)NC(=O)C1CCC1)C(=O)N1CCC[C@H]1C(=O)O` (Cyclobutanecarbonyl-KFAP-OH), for which, in data set [1], the pIC50 is 7.40.

For the compound `NCCCC[C@H](NC(=O)[C@@H]1CCCN1C(=O)CNC(=O)[C@@H]1CCCN1C(=O)[C@H](Cc1ccc(O)cc1)NC(=O)C1CCC1)C(=O)N[C@@H](Cc1ccccc1)C(=O)NCC(=O)N1CCC[C@H]1C(=O)O` (Cyclobutanecarbonyl-YPGPKFGP-OH), the half-life is more than 1 h in [2], less than 5 min in the data set with trypsin, 0.333 h in data set [5] and 22 h with chymotrypsin. The Time in data set [3] came out at 20 min; in the data set listed under Rattus norvegicus [4] it was 5 h; in the data set listed under Rattus norvegicus [6] it was 40 min; in data set [7], 24 h. Also, the pIC50 in [1] was 6.47.

Turning to `CCCC[C@H](NC(=O)[C@@H]1CCCN1C(=O)CCC(=O)[C@@H]1CCCN1C(=O)[C@H](Cc1ccc(O)cc1)NC(=O)C1CCC1)C(=O)N[C@@H](Cc1ccccc1)C(=O)CCC(=O)N1CCC[C@H]1C(=O)O` (Cyclobutanecarbonyl-Y[X1]P[Nle][X2]P-OH), the Inhibition over time with Rattus norvegicus [8] worked out at 24.3%; with Rattus norvegicus [9] it was 27.5%; with Rattus norvegicus [10], 88.5%; with Rattus norvegicus [11], 0%; in the data set on Rattus norvegicus [12] it was 0%; with Rattus norvegicus [13], 26.3%. Besides, the Inhibition over time is on record as 30.8% with Rattus norvegicus [15]; 14.5% in the data set on Rattus norvegicus [17]; 22.4% with Rattus norvegicus [18]; 25.6% in the data set on Rattus norvegicus [19]; 59.8% in the data set with Rattus norvegicus [20]; 37% in the data set on Rattus norvegicus [21]. Besides, the Inhibition over time in the data set on Rattus norvegicus [22] stood at 64.3%. Further, the results for the half-life (in data set [2]; with pepsin; in data set [5]) were 5 h, 3 h and 7 h, respectively. Further, the Time was determined as 24 h in data set [14], 24 h in data set [16] and 1380 min in the data set listed under Rattus norvegicus [6]. Also, the pIC50 in data set [1] is 8.10.

Take `C[C@H](NC(=O)[C@H](Cc1ccccc1)NC(=O)[C@H](CCCCN)NC(=O)[C@@H]1NCCC1=O)C(=O)N1CCC[C@H]1C(=O)O` (H-[X3]KFAP-OH): the IC50 in data set [23] was 0.0873 µM.

As for `NCCCC[C@H](NC(=O)[C@@H]1CCC(=O)N1)C(=O)N[C@@H](Cc1ccccc1)C(=O)NCC(=O)N1CCC[C@H]1C(=O)O` ([pGlu]KFGP-OH), the IC50 in data set [23] is 0.179 µM.

The values above are taken from ChEMBL document CHEMBL1124054, “Synthesis and biological activity of ketomethylene-containing nonapeptide analogues of snake venom angiotensin converting enzyme inhibitors” (J Med Chem, 1988).
